Measurements taken from ChEMBL document CHEMBL5653631, “A Potent and Selective ULK1 Inhibitor Suppresses Autophagy and Sensitizes Cancer Cells to Nutrient Stress” (iScience, 2018).

Key:
[1] = biological target: MAP kinase-activated protein kinase 2 (Homo sapiens) (UniProt P49137); test: Inhibition of human recombinant MAPKAPK2 at 500 nM in presence of ATP by radiometric assay relative to control
[2] = biological target: PAS domain-containing serine/threonine-protein kinase (Homo sapiens) (UniProt Q96RG2); test: Inhibition of human recombinant PASK at 500 nM related to control ULK1
Chain of PAS domain-containing serine/threonine-protein kinase (Homo sapiens) (Q96RG2 whole entry, the tested form may be a part): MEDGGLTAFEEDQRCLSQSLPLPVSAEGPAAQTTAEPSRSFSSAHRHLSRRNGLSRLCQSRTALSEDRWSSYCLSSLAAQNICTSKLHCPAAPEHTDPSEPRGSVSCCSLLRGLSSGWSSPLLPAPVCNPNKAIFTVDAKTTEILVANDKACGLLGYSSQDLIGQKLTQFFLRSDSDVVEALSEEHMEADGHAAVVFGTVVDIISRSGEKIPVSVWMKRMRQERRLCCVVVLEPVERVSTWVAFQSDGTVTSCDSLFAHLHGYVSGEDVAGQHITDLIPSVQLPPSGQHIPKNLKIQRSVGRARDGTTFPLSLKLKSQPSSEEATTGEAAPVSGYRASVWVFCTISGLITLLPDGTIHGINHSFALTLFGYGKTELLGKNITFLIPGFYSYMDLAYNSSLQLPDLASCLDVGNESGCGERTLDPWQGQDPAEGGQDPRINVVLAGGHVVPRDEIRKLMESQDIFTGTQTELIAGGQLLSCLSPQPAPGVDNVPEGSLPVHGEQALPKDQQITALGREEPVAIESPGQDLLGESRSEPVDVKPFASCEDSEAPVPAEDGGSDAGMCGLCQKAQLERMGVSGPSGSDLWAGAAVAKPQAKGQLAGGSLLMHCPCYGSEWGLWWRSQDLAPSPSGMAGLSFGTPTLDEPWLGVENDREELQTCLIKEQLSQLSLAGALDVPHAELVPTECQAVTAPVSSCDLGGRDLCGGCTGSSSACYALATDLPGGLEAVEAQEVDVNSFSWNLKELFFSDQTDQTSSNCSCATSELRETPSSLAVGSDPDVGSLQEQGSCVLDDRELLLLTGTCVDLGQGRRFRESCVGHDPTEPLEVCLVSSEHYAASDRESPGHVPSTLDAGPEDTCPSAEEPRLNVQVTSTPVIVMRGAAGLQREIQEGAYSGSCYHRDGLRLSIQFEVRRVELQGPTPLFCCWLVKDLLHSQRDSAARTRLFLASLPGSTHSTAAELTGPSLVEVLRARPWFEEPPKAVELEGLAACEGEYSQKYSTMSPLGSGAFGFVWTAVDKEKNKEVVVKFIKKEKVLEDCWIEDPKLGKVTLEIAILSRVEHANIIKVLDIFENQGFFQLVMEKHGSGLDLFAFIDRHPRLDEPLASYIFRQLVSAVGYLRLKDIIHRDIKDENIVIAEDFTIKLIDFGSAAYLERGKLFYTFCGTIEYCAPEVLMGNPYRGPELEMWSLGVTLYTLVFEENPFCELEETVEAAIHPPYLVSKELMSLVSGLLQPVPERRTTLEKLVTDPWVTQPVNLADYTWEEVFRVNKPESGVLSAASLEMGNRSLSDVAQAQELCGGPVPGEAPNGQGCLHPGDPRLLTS

[3] = biological target: T1, Testis-specific serine/threonine-protein kinase 3 (Homo sapiens) (UniProt Q96PN8); test: Inhibition of human recombinant TSSK3 at 500 nM related to control ULK1
T1 sequence (whole entry): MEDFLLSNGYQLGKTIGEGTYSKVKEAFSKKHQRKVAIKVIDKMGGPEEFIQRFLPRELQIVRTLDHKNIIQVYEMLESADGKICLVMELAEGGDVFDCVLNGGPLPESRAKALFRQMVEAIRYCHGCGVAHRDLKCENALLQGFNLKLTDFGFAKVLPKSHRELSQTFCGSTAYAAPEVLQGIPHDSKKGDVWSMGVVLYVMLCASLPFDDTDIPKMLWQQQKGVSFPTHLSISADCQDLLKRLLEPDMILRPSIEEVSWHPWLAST

[4] = biological target: Serine/threonine-protein kinase 4 (Homo sapiens) (UniProt Q13043); test: Inhibition of human recombinant MST1 at 500 nM related to control ULK1
[5] = biological target: T2, G protein-coupled receptor kinase 3 (Homo sapiens) (UniProt P35626); test: Inhibition of human recombinant BARK2 at 15 nM in presence of ATP by radiometric assay relative to control
T2 sequence (whole entry): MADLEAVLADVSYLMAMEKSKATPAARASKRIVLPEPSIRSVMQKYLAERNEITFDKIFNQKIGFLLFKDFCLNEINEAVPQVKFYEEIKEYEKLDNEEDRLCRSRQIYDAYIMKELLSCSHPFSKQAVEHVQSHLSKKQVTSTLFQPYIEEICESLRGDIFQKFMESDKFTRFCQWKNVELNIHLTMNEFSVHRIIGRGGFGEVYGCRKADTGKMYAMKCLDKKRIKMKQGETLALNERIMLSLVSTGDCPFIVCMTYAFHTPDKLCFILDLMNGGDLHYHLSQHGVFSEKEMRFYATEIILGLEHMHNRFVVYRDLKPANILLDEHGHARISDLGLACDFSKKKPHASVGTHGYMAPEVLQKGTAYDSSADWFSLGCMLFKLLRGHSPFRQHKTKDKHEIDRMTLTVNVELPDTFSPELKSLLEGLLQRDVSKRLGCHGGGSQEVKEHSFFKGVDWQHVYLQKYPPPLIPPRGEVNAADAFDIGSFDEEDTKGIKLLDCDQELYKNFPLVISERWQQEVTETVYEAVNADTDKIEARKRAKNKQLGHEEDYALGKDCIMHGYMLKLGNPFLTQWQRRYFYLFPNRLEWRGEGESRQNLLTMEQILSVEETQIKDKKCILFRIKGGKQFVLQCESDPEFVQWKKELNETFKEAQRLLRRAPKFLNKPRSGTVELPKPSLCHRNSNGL
In short: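 Part of a radiometric in vitro activity panel of 327 recombinant human kinases. Each kinase was tested in duplicate at one inhibitor concentration. Activity remaining was expressed as a percentage of the vehicle control, and percent inhibition was taken as 100 minus that value.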

[6] = biological target: Serine/threonine-protein kinase Nek7 (Homo sapiens) (UniProt Q8TDX7); test: Inhibition of human recombinant NEK7 at 15 nM in presence of ATP by radiometric assay relative to control
Chain of Serine/threonine-protein kinase Nek7 (Homo sapiens) (Q8TDX7 whole entry, looked up): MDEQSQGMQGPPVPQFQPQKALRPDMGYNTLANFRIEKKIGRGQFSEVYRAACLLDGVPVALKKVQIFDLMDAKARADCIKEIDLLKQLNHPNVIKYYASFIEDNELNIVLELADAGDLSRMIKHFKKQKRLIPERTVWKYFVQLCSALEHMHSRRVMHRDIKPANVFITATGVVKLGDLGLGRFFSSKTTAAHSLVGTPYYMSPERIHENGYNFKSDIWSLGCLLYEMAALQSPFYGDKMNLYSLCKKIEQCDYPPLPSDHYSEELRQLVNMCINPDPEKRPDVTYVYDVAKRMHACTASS

[7] = biological target: T3, cGMP-dependent protein kinase 1 (Homo sapiens) (UniProt Q13976); test: Inhibition of human recombinant PKG1 at 15 nM in presence of ATP by radiometric assay relative to control
T3 sequence (whole entry): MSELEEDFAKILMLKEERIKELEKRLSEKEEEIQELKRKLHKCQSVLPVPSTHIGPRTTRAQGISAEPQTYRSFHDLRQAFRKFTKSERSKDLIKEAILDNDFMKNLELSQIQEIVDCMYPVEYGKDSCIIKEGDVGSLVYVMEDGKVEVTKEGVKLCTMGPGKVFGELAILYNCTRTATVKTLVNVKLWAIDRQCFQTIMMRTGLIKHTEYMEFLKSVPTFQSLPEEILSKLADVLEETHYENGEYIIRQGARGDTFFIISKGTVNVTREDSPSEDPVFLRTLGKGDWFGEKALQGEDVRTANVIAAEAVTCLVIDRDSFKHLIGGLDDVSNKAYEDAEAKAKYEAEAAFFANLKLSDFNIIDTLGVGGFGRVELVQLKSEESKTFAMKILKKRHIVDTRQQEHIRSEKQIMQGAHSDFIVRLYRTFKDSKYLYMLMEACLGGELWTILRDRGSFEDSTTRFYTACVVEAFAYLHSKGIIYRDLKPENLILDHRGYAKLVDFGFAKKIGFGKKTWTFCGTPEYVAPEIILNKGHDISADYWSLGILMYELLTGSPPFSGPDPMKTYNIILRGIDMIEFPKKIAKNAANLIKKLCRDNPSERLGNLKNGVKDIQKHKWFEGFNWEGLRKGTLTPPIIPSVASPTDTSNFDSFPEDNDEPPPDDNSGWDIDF

[8] = biological target: RAC-beta serine/threonine-protein kinase (Homo sapiens) (UniProt P31751); test: Inhibition of human recombinant AKT2 at 15 nM related to control ULK1
Chain of RAC-beta serine/threonine-protein kinase (Homo sapiens) (P31751 whole entry): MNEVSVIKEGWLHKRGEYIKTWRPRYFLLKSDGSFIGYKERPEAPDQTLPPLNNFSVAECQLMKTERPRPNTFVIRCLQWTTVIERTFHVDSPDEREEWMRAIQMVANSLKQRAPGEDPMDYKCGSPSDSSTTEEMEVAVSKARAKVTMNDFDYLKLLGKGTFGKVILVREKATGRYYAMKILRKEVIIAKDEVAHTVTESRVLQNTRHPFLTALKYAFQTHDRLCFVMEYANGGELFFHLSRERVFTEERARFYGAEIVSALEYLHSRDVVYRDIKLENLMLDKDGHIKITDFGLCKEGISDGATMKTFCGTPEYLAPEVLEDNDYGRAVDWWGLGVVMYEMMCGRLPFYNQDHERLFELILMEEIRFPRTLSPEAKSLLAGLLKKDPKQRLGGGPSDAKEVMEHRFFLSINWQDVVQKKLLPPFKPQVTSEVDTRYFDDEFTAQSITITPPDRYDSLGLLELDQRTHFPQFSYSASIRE

[9] = biological target: Mitogen-activated protein kinase kinase kinase 20 (Homo sapiens) (UniProt Q9NYL2); test: Inhibition of human recombinant ZAK at 15 nM related to control ULK1
Chain of Mitogen-activated protein kinase kinase kinase 20 (Homo sapiens) (Q9NYL2 2-800 limits assumed): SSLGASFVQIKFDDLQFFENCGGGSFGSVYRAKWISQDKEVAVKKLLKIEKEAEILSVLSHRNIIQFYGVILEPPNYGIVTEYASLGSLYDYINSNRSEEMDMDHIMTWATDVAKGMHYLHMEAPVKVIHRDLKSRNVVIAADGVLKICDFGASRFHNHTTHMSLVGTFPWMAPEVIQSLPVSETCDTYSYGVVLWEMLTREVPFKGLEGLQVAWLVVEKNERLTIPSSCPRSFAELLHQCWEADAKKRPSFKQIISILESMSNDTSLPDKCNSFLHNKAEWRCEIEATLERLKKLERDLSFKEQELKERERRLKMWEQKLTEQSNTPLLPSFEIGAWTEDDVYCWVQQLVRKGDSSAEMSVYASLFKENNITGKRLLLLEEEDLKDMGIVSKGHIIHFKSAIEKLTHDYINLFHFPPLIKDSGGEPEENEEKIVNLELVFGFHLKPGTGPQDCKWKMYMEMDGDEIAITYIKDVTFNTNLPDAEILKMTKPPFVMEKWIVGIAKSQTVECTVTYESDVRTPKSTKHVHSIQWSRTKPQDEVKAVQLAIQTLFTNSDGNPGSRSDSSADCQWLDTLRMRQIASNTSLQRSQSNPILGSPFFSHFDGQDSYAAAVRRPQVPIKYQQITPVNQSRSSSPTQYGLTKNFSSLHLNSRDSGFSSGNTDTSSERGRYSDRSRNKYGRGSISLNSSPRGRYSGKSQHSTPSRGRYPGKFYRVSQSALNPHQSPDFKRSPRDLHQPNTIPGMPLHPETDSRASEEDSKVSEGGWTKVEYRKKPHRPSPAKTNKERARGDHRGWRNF

[10] = biological target: Serine/threonine-protein kinase PAK 6 (Homo sapiens) (UniProt Q9NQU5); test: Inhibition of human recombinant PAK6 at 40 nM in presence of ATP by radiometric assay relative to control
Chain of Serine/threonine-protein kinase PAK 6 (Homo sapiens) (Q9NQU5 whole entry, looked up): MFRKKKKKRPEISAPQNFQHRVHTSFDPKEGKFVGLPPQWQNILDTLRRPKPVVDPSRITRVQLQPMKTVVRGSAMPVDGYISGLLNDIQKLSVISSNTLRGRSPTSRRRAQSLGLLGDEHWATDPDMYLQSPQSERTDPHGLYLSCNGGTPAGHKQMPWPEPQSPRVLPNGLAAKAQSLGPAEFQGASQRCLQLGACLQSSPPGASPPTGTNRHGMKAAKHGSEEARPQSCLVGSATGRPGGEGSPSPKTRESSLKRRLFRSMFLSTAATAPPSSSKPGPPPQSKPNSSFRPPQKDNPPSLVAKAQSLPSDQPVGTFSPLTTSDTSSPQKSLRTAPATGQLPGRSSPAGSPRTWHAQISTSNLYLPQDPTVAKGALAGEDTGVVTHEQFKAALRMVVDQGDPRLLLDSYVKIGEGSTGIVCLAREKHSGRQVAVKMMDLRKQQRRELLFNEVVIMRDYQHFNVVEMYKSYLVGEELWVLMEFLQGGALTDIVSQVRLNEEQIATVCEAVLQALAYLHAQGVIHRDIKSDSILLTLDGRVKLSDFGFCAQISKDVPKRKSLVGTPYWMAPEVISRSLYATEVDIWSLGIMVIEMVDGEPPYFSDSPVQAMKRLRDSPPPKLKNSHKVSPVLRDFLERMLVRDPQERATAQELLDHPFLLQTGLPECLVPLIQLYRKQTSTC

[11] = biological target: Dual specificity protein kinase CLK1 (Homo sapiens) (UniProt P49759); test: Inhibition of human recombinant CLK1 at 40 nM related to control ULK1
Chain of Dual specificity protein kinase CLK1 (Homo sapiens) (P49759 whole entry, looked up): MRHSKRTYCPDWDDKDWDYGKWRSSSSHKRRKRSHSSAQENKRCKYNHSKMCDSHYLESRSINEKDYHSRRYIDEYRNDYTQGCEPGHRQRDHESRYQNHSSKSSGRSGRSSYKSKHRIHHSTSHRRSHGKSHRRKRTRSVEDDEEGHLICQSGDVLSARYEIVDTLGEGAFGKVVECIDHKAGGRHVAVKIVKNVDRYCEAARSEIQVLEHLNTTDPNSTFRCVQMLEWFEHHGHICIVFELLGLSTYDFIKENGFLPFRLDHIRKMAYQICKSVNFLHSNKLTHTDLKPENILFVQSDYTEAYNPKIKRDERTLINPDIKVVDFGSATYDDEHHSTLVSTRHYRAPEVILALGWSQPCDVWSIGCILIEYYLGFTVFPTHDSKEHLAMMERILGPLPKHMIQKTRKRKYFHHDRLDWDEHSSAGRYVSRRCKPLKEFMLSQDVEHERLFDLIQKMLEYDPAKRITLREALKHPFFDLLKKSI

[12] = biological target: Serine/threonine-protein kinase Nek6 (Homo sapiens) (UniProt Q9HC98); test: Inhibition of human recombinant NEK6 at 40 nM related to control ULK1
Chain of Serine/threonine-protein kinase Nek6 (Homo sapiens) (Q9HC98 whole entry): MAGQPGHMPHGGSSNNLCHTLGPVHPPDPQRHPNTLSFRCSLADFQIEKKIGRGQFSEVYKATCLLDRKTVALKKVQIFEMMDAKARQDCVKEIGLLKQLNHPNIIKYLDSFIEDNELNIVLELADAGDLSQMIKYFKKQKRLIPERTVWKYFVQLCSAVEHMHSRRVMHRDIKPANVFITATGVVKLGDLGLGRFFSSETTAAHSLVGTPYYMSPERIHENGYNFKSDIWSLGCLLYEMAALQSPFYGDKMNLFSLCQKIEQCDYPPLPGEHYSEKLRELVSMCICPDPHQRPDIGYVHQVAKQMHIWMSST

Chain of MAP kinase-activated protein kinase 2 (Homo sapiens) (P49137 whole entry, looked up, the tested form may be a part): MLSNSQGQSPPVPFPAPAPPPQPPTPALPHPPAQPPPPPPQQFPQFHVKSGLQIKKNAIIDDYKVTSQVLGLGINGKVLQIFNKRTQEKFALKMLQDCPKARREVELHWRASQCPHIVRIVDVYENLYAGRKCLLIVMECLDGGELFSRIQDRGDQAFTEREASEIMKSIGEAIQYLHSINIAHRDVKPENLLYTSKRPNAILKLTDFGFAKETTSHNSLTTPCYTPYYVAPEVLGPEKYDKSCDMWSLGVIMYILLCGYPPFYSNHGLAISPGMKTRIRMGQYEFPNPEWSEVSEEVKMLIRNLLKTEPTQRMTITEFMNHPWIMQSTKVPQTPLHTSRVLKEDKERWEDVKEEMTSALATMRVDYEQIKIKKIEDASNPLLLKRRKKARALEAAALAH

## CNC(=O)c1ccccc1Oc1nc(Nc2cc(OC)c(OC)c(OC)c2)ncc1Br
[1]
  inhibition: 0%
[2]
  fold change (FC): 0.14
[3]
  fold change (FC): 0
[4]
  fold change (FC): 0

## CC(C)[C@H](NC(=O)c1cc(-c2cnn3cc(-c4ccc(OCCN5CCCCC5)cc4)cnc23)cs1)C(F)(F)F
[5]
  inhibition: 0%
[6]
  inhibition: 0%
[7]
  inhibition: 0%
[8]
  fold change (FC): 0
[9]
  fold change (FC): 0.3

## O=C(N[C@@H](C1CC1)C(F)(F)F)c1cc(-c2cnn3cc(-c4ccc(F)cc4)cnc23)cs1
[10]
  inhibition: 7%
[11]
  fold change (FC): 0.47
[12]
  fold change (FC): 0
